# Legend:
# [1] = target: T1, Extracellular calcium-sensing receptor (Homo sapiens, UniProt P41180); test: Antagonist activity at CaSR expressed in CHO cells assessed as [35S]-GTPgammaS binding by scintillation counting; type: functional, cell-based
# T1 sequence (P41180 whole entry): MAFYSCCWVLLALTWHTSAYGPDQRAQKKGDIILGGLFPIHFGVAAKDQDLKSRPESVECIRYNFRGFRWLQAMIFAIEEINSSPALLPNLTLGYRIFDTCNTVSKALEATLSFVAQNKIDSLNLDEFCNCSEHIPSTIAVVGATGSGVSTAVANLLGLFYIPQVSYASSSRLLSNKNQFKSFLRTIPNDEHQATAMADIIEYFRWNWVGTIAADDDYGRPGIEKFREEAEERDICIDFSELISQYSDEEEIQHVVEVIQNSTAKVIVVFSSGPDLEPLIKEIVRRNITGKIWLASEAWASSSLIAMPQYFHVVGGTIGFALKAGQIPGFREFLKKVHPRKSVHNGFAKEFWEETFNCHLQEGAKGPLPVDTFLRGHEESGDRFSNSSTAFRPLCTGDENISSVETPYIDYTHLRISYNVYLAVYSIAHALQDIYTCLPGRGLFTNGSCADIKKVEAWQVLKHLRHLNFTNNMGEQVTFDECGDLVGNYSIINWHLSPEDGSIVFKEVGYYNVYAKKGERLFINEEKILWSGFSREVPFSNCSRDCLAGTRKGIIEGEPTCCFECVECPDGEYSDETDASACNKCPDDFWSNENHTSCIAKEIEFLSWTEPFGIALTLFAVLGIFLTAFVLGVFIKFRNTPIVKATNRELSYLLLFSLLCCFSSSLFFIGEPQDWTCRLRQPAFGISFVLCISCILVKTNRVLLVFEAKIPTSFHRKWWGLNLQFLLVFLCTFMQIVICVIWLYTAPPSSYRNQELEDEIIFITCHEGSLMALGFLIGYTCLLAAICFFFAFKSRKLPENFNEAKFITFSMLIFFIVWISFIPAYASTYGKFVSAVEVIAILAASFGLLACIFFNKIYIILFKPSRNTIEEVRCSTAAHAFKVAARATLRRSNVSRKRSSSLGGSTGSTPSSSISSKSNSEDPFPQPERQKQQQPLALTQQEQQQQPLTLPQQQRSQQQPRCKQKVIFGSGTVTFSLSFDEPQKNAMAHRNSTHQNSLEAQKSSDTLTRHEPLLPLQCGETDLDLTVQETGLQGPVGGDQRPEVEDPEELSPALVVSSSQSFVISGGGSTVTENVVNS
# [2] = Cmax in Crl:CD(SD) rat at 10 mg/kg, po administered with 0.5% methylcellulose suspension; type: ADME, organism-based; parameters: dose 10 mg/kg, route oral; details: in vivo
# Procedure, shortened: (§1)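 Nonfasted male rats, 8 weeks old, n = 3, single oral dose 10 mg/kg. Blood sampled at 0.25, 0.5, 1, 2, 4, 8 and 24 h and spun to plasma. Plasma deproteinized with acetonitrile, supernatant diluted in 0.01 mol/L ammonium acetate, re-centrifuged, assayed by HPLC. Mean ± SD reported.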
# [3] = Cmax in Crl:CD(SD) rat at 10 mg/kg, po administered with solubilized reagent; type: ADME, organism-based; parameters: dose 10 mg/kg, route oral; details: in vivo; procedure, shortened: as §1
# [4] = Tmax in Crl:CD(SD) rat at 10 mg/kg, po administered with 0.5% methylcellulose suspension; type: ADME, organism-based; parameters: dose 10 mg/kg, route oral; details: in vivo; procedure, shortened: as §1
# [5] = Tmax in Crl:CD(SD) rat at 10 mg/kg, po administered with solubilized reagent; type: ADME, organism-based; parameters: dose 10 mg/kg, route oral; details: in vivo; procedure, shortened: as §1
# [6] = AUC in Crl:CD(SD) rat at 10 mg/kg, po administered with 0.5% methylcellulose suspension; type: ADME, organism-based; parameters: dose 10 mg/kg, route oral; details: in vivo; procedure, shortened: as §1
# [7] = AUC in Crl:CD(SD) rat at 10 mg/kg, po administered with solubilized reagent; type: ADME, organism-based; parameters: dose 10 mg/kg, route oral; details: plasma; procedure, shortened: as §1
# [8] = Mean residence time in Crl:CD(SD) rat at 10 mg/kg, po administered with 0.5% methylcellulose suspension; type: ADME, organism-based; parameters: dose 10 mg/kg, route oral; details: in vivo; procedure, shortened: as §1
# [9] = Mean residence time in Crl:CD(SD) rat at 10 mg/kg, po administered with solubilized reagent; type: ADME, organism-based; parameters: dose 10 mg/kg, route oral; details: in vivo; procedure, shortened: as §1
Compound,IC50 [1] [nM],also measured
O=C(NC12CC3CC(CC(C3)C1)C2)c1cnn2c1N[C@H](c1ccccc1)C[C@@H]2C(F)(F)F,40,
CN1c2c(C(=O)NC34CC5CC(CC(C5)C3)C4)cnn2[C@@H](C(F)(F)F)C[C@H]1c1ccccc1,> 10000,
FC(F)(F)[C@H]1C[C@@H](c2ccccc2)Nc2c(CNC34CC5CC(CC(C5)C3)C4)cnn21,> 10000,
O=C(NC12CC3CC(CC(C3)C1)C2)c1cnn2c1N[C@H](c1ccccc1Cl)C[C@@H]2C(F)(F)F,110,
O=C(NC12CC3CC(CC(C3)C1)C2)c1cnn2c1N[C@H](c1cccc(Cl)c1)C[C@@H]2C(F)(F)F,320,
O=C(NC12CC3CC(CC(C3)C1)C2)c1cnn2c1N[C@H](c1ccc(Cl)cc1)C[C@@H]2C(F)(F)F,> 10000,
O=C(NC12CC3CC(CC(C3)C1)C2)c1cnn2c1N[C@H](c1cccnc1)C[C@@H]2C(F)(F)F,> 10000,
O=C(NC12CC3CC(CC(C3)C1)C2)c1cnn2c1N[C@H](c1ccccc1)C[C@@H]2c1ccccc1,700,
C[C@H]1C[C@@H](c2ccccc2)Nc2c(C(=O)NC34CC5CC(CC(C5)C3)C4)cnn21,76,
O=C(NC12CC3CC(CC(C3)C1)C2)c1cnn2c1NCC[C@@H]2C(F)(F)F,> 10000,
O=C(NC12CC3CC(CC(C3)C1)C2)c1cnn2c1N[C@H](c1ccccc1)CC2,5300,
CC1(C)C[C@@H](c2ccccc2)Nc2c(C(=O)NC34CC5CC(CC(C5)C3)C4)cnn21,10,Cmax [2]: 64 ng/mL; Cmax [3]: 237 ng/mL; Tmax [4]: 1.3 h; Tmax [5]: 0.67 h; AUC [6]: 591 ng·h/mL; AUC [7]: 1270 ng·h/mL; MRT [8]: 4.65 h; MRT [9]: 4.48 h
CC1(C)C=C(c2ccccc2)Nc2c(C(=O)NC34CC5CC(CC(C5)C3)C4)cnn21,580,
O=C(NC12CC3CC(CC(C3)C1)C2)c1cnn2c(C(F)(F)F)cc(-c3ccccc3)nc12,> 10000,

# Further lines, with some results ahead:
IC50 [1] [nM],Compound,also measured
97,O=C(OC12CC3CC(CC(C3)C1)C2)c1cnn2c1N[C@H](c1ccccc1)C[C@@H]2C(F)(F)F,
> 10000,O=C(Nc1cnn2c1N[C@H](c1ccccc1)C[C@@H]2C(F)(F)F)C12CC3CC(CC(C3)C1)C2,
> 10000,COc1ccc([C@@H]2C[C@H](C(F)(F)F)n3ncc(C(=O)NC45CC6CC(CC(C6)C4)C5)c3N2)cc1,
> 10000,CCc1ccc([C@@H]2C[C@H](C(F)(F)F)n3ncc(C(=O)NC45CC6CC(CC(C6)C4)C5)c3N2)cc1,
400,O=C(NC12CC3CC(CC(C3)C1)C2)c1cnn2c1N[C@H](c1ccco1)C[C@@H]2C(F)(F)F,
> 10000,CC(C)(C)[C@@H]1C[C@H](C(F)(F)F)n2ncc(C(=O)NC34CC5CC(CC(C5)C3)C4)c2N1,
> 10000,C[C@@H]1C[C@H](c2ccccc2)n2ncc(C(=O)NC34CC5CC(CC(C5)C3)C4)c2N1,
